Only some compounds are listed: those with a hit (about 2% of all), similar ones and a draw of the others.
E-selectin induc: E-selectin induction in HUVECs, primary screen, imaging, HUVEC, immunofluorescence imaging, single point; P16581; normalized: neutral wells 0, TNF-alpha wells 100; activation, % at 7.58 µM; 260,000 compounds, 0.37% hits; AID 686992, 2013;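 active = mean E-selectin-positive cell signal at least 10% of the positive control, reached in at least 60% of replicates, without over 20% cell loss; inconclusive = no rule given, readout overlaps actives, possibly toxicity-flagged; inactive = the rest, including those meeting only one limit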
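Test system: HUVEC | Signal: Immunofluorescence imaging | Read-out: Percent E-selectin-positive cells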
PglD DTNB: C. jejuni PglD acetyltransferase inhibitors, primary screen, biochemical, DTNB colorimetric, single point | 360,000 compounds, 0.098% hits | inhibition, % at 12.5 µM | UDP-N-acetylbacillosamine N-acetyltransferase PglD (Campylobacter jejuni) | purified PglD enzyme, DTNB colorimetric CoA detection | AID 602405, 2012; in the data active = inhibition above about 16%, passing the limit was not always enough; inconclusive = no clear call, values can overlap the other calls
RAD54 branch: inhibitors of human RAD54 branch migration, primary screen, biochemical, fluorescence, single point; RAD54 Holliday junction branch migration, FAM/BHQ fluorescence; inhibition, % at 10.4 µM; AID 602329, 2012; 360,000 compounds, 0.14% hits; DNA repair and recombination protein RAD54-like (Homo sapiens), Q92698;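 active = mean normalized replicate activity at least 40 and at least half of replicates scoring 40 or more; inconclusive = only one of the two criteria met; inactive = mean below 40 and under half of replicates reaching 40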;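 note: 0% = median of neutral control wells and 100% = median of positive control wells; inhibitors cause a drop in the FAM fluorescence signal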
Target sequence (Q92698 whole entry, looked up): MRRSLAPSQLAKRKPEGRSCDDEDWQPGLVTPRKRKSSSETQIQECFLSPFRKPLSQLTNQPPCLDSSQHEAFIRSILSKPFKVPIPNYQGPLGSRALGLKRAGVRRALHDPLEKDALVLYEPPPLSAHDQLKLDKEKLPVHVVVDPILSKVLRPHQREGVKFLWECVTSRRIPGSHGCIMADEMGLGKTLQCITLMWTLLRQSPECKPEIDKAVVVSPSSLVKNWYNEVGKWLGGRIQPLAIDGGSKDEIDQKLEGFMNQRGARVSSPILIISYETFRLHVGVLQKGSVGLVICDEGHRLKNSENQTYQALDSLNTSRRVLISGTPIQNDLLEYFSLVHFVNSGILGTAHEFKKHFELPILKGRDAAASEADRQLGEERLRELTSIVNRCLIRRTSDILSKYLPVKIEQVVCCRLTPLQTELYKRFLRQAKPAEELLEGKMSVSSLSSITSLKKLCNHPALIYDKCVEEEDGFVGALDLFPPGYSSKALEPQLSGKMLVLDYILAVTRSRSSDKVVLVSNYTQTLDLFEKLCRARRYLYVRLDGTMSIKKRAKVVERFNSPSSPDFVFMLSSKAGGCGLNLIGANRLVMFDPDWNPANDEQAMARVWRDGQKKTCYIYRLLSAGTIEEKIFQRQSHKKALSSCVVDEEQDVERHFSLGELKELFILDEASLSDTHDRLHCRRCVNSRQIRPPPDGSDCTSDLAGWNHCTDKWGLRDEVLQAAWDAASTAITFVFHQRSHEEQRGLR
XiGFP reactiv: activators of inactive X chromosome reactivation, primary screen, imaging, XiGFP fibroblasts, GFP high-content imaging, set 2. XiGFP mouse fibroblasts, % GFP-positive cells imaging, 3 d; cells co-treated with 5-aza-dC sensitizer; scaled so ellipticine positive control = 100%. activation, % at 7.58 µM. 360,000 compounds, 0.055% hits. AID 743238, 2013;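 active = mean normalized replicate activation at least 10% and every replicate at or above 10%; inconclusive = only one of the two criteria met; inactive = mean below 10% and not all replicates reach 10%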;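 note: 0% = median of on-plate neutral control wells and 100% = ellipticine 6 µM median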
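Material: XiGFP fibroblasts, SV40-immortalized. Buffer or medium: DMEM plus 5-aza-dC sensitizer. Compound: single concentration per compound, delivered by pin transfer. Times: 3 days compound exposure. Controls: ellipticine 6 µM.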
rRNA inh HTS: reduced GFP signal of wild-type E. coli, primary screen, bacterial rRNA inhibitor project, GFP/RFP fluorescence, OD600, single point. GFP signal change (wild-type ribosome), % (test concentration not listed). AID 720706, 2013. 350,000 compounds, 1.6% hits. E. coli WT GFP vs humanized-ribosome RFP mutants, 24 h; active compounds read low; DMSO median 0, no signal -100;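 active = significant combined selectivity score with lowered wild-type GFP, culture density cut under 30%, mutant RFP and density less affected; inactive = any of these conditions unmet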
RAD52 anneal inh: RAD52 DNA annealing inhibitors, primary screen, biochemical, FRET, single point, set 2 | 360,000 compounds, 0.46% hits | AID 651710, 2012 | recombinant RAD52 DNA annealing, FRET fluorescence | DNA repair protein RAD52 homolog (Homo sapiens), P43351 | inhibition, % at 18.7 µM;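 active = every replicate showing at least 50% inhibition; inconclusive = mean inhibition at least 50% but not in every replicate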
HepG2 tox: cytotoxicity in HepG2 cells, dose response, cytotoxicity control, cell-based, CellTiter-Glo luminescence, cherry-pick, set 4. shares compounds with rRNA inh HTS. HepG2 viability, ATP luminescence, 72 h. activity change, negative = cytotoxicity, unspecified at 26 µM. 30 tested, under 10 active. AID 743480, 2014;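 active = compounds whose fitted half-maximal signal-loss concentration is at most twice their highest valid dose; inconclusive = flat curve with 30 to 70% signal loss, or poor fit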
AID977621: growth inhibition of wild-type GFP E. coli, dose response, H69 mutant RFP, cherry-pick; activity change, negative = inhibition at 50 µM; 1,900 tested, under 10 active; shares compounds with rRNA inh HTS; AID 977621, 2014; E. coli wild-type GFP strain growth, fluorescence, 24 h;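 active = Wild-type ribosome reporter drop at least double the humanized mutant ribosome reporter drop, growth loss under a set limit; inconclusive = no clear call, values can overlap the other calls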;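 note: wild-type GFP and H69 mutant RFP strains grown together 50/50 in each well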
AID977628: E. coli growth inhibition, wild-type GFP versus h24 humanized RFP strain, dose response, h24 mutant RFP vs wild-type GFP, cherry-pick. 1,900 tested, under 10 active. shares compounds with rRNA inh HTS. E. coli WT GFP strain growth, fluorescence, 24 h. activity change, negative = inhibition at 50 µM;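 active = compound lowering the normal-ribosome reporter at least twice as much as the humanized-ribosome reporter, growth loss under a set limit; inconclusive = no clear call, values can overlap the other calls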;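 note: wild-type GFP and h24 humanized RFP strains co-cultured 1 to 1 per well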
Active calls of the source: *; ? = inconclusive; . = no result shown.

SMILES | E-selectin induc | PglD DTNB | RAD54 branch | XiGFP reactiv | rRNA inh HTS | RAD52 anneal inh | AID977621 | AID977628 | others
CC(C)CC#Cc1ccc2c(c1)O[C@H](CN(C)C(=O)c1ccccn1)[C@@H](C)CN([C@@H](C)CO)S2(=O)=O | 0 | -1 | 0 | 0 | -3 | -11 | . | .
CC1C=Cc2ccccc2N1C(=O)c1ccccc1 (stereo unspecified) | . | -8 | 6 | . | -32* | -10 | 2.5 | .
COc1cc(OC)cc(C(=O)Nc2ccc(C(=O)Nc3ccccc3OC)cc2)c1 | 0 | -1 | 0 | 0 | -22* | -25 | 0.97 | ?
CC(=O)c1c(C)[nH]c(C(=O)Nc2nc(-c3ccc(Cl)cc3)cs2)c1C | . | . | . | 0 | . | . | . | .
C[C@H](CO)N1C[C@H](C)[C@@H](CN(C)C(=O)Nc2ccc(F)cc2)Oc2c(NC(=O)c3ccc(-c4nccs4)cc3)cccc2C1=O | 0 | 2 | -14 | 0 | -2 | -2 | . | .
O=C(CC1C(=O)NCCN1CC1CCCCC1)NCc1ccc(F)cc1F (stereo unspecified) | . | . | . | 0 | -20* | -19 | 10 | ?
CCCCc1ccc(S(=O)(=O)Nc2ccc(C)c(NS(C)(=O)=O)c2)cc1 | . | -3 | -1 | 0 | -35* | -8 | -2.8 | .
CC(C)(Nc1ccccc1)C(=O)c1ccccc1 | . | -1 | 0 | 0 | -20* | -20 | -2.9 | ?
NNC(=O)c1ccc(COc2ccccc2)cc1 | 1 | -2 | 2 | 0 | 5 | -4 | . | .
C[C@H]1CN([C@@H](C)CO)C(=O)Cc2cc(NS(=O)(=O)c3ccc(Cl)cc3)ccc2O[C@H]1CN(C)Cc1ccc(-c2ccccc2)cc1 | 1 | . | . | 1 | 1 | . | . | .
COc1cc(C(=O)Nc2ccc3nc(N4CCOCC4)sc3c2)cc(OC)c1OC | . | -8 | -1 | 0 | 2 | -1 | . | .
C[C@@H]1CN([C@@H](C)CO)C(=O)c2cc(NS(=O)(=O)c3ccc(F)cc3)ccc2O[C@@H](C)CCCCO[C@H]1CN(C)Cc1ccccc1 | . | -1 | 5 | 0 | -2 | 27 | . | .
CCc1cccc(CC)c1NC(=O)Cn1c(-c2ccc(F)cc2)noc1=O | 4 | . | . | 0 | -17* | -13 | -8.7 | 5.4
CC=Cc1ccc2n(c1=O)C[C@@H]1[C@@H](CO)[C@H](C(=O)NCc3ccc4c(c3)OCO4)[C@H]2N1C(=O)CC (mixture of isomers) | 0 | -2 | 0 | 0 | 2 | -5 | . | .
CCCC#C/C(CCC)=C1\c2ccccc2C(=O)N1c1ccccc1 | 0 | . | . | 0 | -16* | -16 | -4.9 | ?
O=C(Cc1ccncc1)N1CC(=O)N2[C@@H](CO)[C@H](c3ccc(C4=CCCC4)cc3)[C@@H]2C1 | 0 | . | . | 0 | 4 | 13 | . | .
NC(=O)c1ccsc1NC(=O)COC(=O)CSc1ccc(Cl)cc1 | . | -2 | -12 | 0 | -21* | -44 | . | ?
COc1ccc(S(=O)(=O)N(C)C[C@@H]2Oc3ccc(NC(=O)Nc4ccc5c(c4)OCO5)cc3CC(=O)N([C@@H](C)CO)C[C@@H]2C)cc1 | -13 | 0 | 34 | 0 | 3 | -12 | . | .
C[C@@H]1CN([C@@H](C)CO)C(=O)Cc2cc(NC(=O)Nc3ccc(F)cc3)ccc2O[C@H]1CN(C)S(=O)(=O)c1ccc(F)cc1 | 0 | -6 | -15 | 0 | 3 | 0 | . | .
COc1ccc(OCC(O)CNS(=O)(=O)c2cccc(Cl)c2)cc1 (stereo unspecified) | . | -3 | -1 | 0 | -21* | -9 | -3.7 | -4.2
COc1cc2cc(C(=O)Nc3ccc4c(c3)OCCO4)[nH]c2cc1OC | . | 3 | 7 | 0 | -21* | -10 | -3.5 | -11
CC(=O)Nc1cccc(OCc2ccc([N+](=O)[O-])cc2)c1 | 0 | . | . | 0 | -23* | -6 | -6 | -6.6
O=C(NC(=S)Nc1ccc(CN2CCCCC2)cc1)c1ccco1 | . | . | . | 0 | 10 | 9 | . | .
O=C(Nc1cc(F)ccc1F)N1CC(=O)N2[C@H](C1)[C@@H](c1ccc(-c3ccccc3)cc1)[C@@H]2CO | 0 | . | . | 0 | -11 | -11 | . | .
CC(=O)Nc1cccc(NC(=O)c2c(-c3c(Cl)cccc3Cl)noc2C)c1 | . | -4 | 3 | . | -17* | -5 | -0.74 | -2
SMILES | E-selectin induc | PglD DTNB | RAD54 branch | XiGFP reactiv | rRNA inh HTS | RAD52 anneal inh | AID977621 | AID977628 | others
CCCNc1ccc(C(=O)OCC)cc1[N+](=O)[O-] | 4 | -6 | 7 | 0 | -31* | -18 | -6.2 | -12
C[C@H](CO)N1C[C@H](C)[C@H](CN(C)CC2CC2)Oc2ccc(NS(=O)(=O)c3ccc(F)cc3)cc2C1=O | 23 | 2 | 9 | -1 | 4 | -2 | . | .
COC(=O)c1cc2c(c3c4cc(F)ccc4n(S(=O)(=O)c4cccc(C)c4)c13)C(=O)N(Cc1ccco1)C2 | 0 | . | . | 0 | -17* | -31 | -19 | -9.8
Nc1ccccc1Sc1c[nH]c2ccccc12 | . | 2 | -4 | 0 | -26* | -9 | -0.73 | -11
CN(C)CCN(C(=O)c1ccc2c(c1)OCCO2)c1nc2ccc(Cl)cc2s1 | 0 | -4 | -2 | 0 | -1 | 5 | . | .
Cc1ccn2cc(-c3cccc(S(=O)(=O)N4CC(C)OC(C)C4)c3)nc2c1 (stereo unspecified) | . | 3 | -19 | 0 | -5 | -5 | . | .
O=C(Cc1cccc2ccccc12)Nc1ccccc1C(=O)O | -1 | -1 | 11 | . | -35* | -2 | -12 | .
